Measurements as given in ChEMBL document CHEMBL4033782, “Structural Modification of Natural Product Tanshinone I Leading to Discovery of Novel Nitrogen-Enriched Derivatives with Enhanced Anticancer Profile and Improved Drug-like Properties” (J Med Chem, 2018).
Converted amounts (≈) assume the structure as drawn.

What was measured:
Mus musculus [1] = assay: Toxicity in BALB/C nude mouse xenografted with human HCT116 cells assessed as body weight loss at 10 mg/kg, iv once daily for 14 days starting on day 14 post tumor implantation measured every 4 days during compound dosing; assay type: organism-based; settings: in vivo
In short: (§1)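 Male BALB/c nude mice (18–20 g) with subcutaneous HCT116 implants in right axilla; treatment from day 14 once tumors exceeded 100 mm3, randomized (6/treated, 10/control group); 10 mg/kg i.v. or 30 mg/kg i.p. daily for 14 days in 1% DMSO/saline; 5-FU 15 mg/kg as reference; body weight tracked, mean ± SD of 6 mice.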

[2] = Cmax in Sprague-Dawley rat at 3.0 mg/kg, po; assay type: ADME, organism-based; set-up: dose 3 mg/kg, route oral; settings: in vivo
In short: (§2)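 Male SD rats dosed i.v. at 1.0 mg/kg or orally at 3.0 mg/kg. Vehicle is DMSO, Tween 80 and normal saline. Plasma concentration–time data give CL, Vss, T1/2, Cmax, Tmax, MRT, AUC and oral bioavailability F.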

HCT-116 [3] = assay: Antiproliferative activity against human HCT116 cells after 72 hrs by sulforhodamine B assay; assay type: functional, cell-based; settings: HCT-116, 72 h
In short: (§3)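 Cells grown in ATCC-specified medium with 10% heat-inactivated FBS, penicillin/streptomycin and 10 mM Hepes, at 37 °C under 5% CO2. Seeded, cultured overnight, then exposed to gradient concentrations for 72 h. Growth read by SRB staining; inhibition % = [1−(A450 treated/A450 control)]×100. IC50 obtained by the Logit method from independent experiments.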

HCT-116 [4] = assay: Induction of apoptosis in human HCT116 cells pretreated with Z-VAD-FMK pan-caspase inhibitor for 1 hr assessed as early apoptotic cells at 0.5 uM after 48 hrs by Annexin V-FITC/propidium iodide staining-based FACS analysis (reference value: 1.34%); assay type: functional; set-up: scale not given: the % may be the effect or the level left
[5] = Aqueous solubility of the compound in pH 7.5 Tris buffer after 24 hrs by HPLC method; assay type: physicochemical
[6] = Half life in Sprague-Dawley rat at 1.0 mg/kg, iv; assay type: ADME, organism-based; settings: in vivo; in short: as §2
[7] = Antiproliferative activity against human HepG cells after 72 hrs by sulforhodamine B assay; assay type: functional, cell-based; in short: as §3
NCI-H460 = assay: Antiproliferative activity against human H460 cells after 72 hrs by sulforhodamine B assay; assay type: functional, cell-based; settings: NCI-H460, 72 h; in short: as §3
HCT-116 [8] = assay: Induction of apoptosis in human HCT116 cells pretreated with Z-VAD-FMK pan-caspase inhibitor for 1 hr assessed as late apoptotic cells at 0.5 uM after 48 hrs by Annexin V-FITC/propidium iodide staining-based FACS analysis (reference value: 3.15%); assay type: functional; set-up: scale not given: the % may be the effect or the level left
HCT-116 [9] = assay: Induction of apoptosis in human HCT116 cells pretreated with Z-VAD-FMK pan-caspase inhibitor for 1 hr assessed as early apoptotic cells at 2 uM after 48 hrs by Annexin V-FITC/propidium iodide staining-based FACS analysis (reference value: 1.34%); assay type: functional; set-up: scale not given: the % may be the effect or the level left
[10] = MRT (infinity) in Sprague-Dawley rat at 1.0 mg/kg, iv; assay type: ADME, organism-based; settings: in vivo
In short: (§4)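 Male SD rats given 1.0 mg/kg i.v. in DMSO/Tween 80/normal saline vehicle; plasma concentration–time profile used for clearance, Vss, MRT.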

[11] = Half life in human liver microsomes at 0.1 uM up to 60 mins by LC-MS/MS analysis; assay type: ADME, microsome
In short: (§5)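 Compound at 0.1 μM final (0.01% DMSO, 0.005% BSA) incubated at 37 °C with human, rat or mouse liver microsomes (0.33 mg/mL protein) in 0.1 M Tris/HCl pH 7.4, with 5 mM MgCl2 and 1 mM NADPH. Samples taken at 0, 7, 17, 30 and 60 min, quenched by methanol precipitation, centrifuged, and parent measured by LC-MS/MS. T1/2 and Clint derived.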

[12] = AUC in Sprague-Dawley rat at 1.0 mg/kg, iv; assay type: ADME, organism-based; settings: in vivo; in short: as §2
[13] = Half life in mouse liver microsomes at 0.1 uM up to 60 mins by LC-MS/MS analysis; assay type: ADME, microsome; settings: liver microsomes; in short: as §5
Mus musculus [14] = assay: Toxicity in BALB/C nude mouse xenografted with human HCT116 cells assessed as body weight loss at 30 mg/kg, ip once daily for 14 days starting on day 14 post tumor implantation measured every 4 days during compound dosing; assay type: organism-based; settings: in vivo; in short: as §1
[15] = Tmax in Sprague-Dawley rat at 3.0 mg/kg, po; assay type: ADME, organism-based; settings: in vivo
In short: (§6)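 Male SD rats dosed orally at 3.0 mg/kg in DMSO/Tween 80/normal saline; plasma profile gives T1/2, Cmax, Tmax, AUC, MRT; F from comparison with 1.0 mg/kg i.v. dosing.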

HCT-116 [16] = assay: Induction of apoptosis in human HCT116 cells assessed as late apoptotic cells at 1 uM after 48 hrs by Annexin V-FITC/propidium iodide staining-based FACS analysis (reference value: 5.74%); assay type: functional
BEL-7404 tumor cell line = assay: Antiproliferative activity against human Bel7404 cells after 72 hrs by sulforhodamine B assay; assay type: functional, cell-based; settings: BEL-7404, 72 h; in short: as §3
HCT-116 [17] = assay: Induction of apoptosis in human HCT116 cells pretreated with Z-VAD-FMK pan-caspase inhibitor for 1 hr assessed as early apoptotic cells at 1 uM after 48 hrs by Annexin V-FITC/propidium iodide staining-based FACS analysis (reference value: 1.34%); assay type: functional; set-up: scale not given: the % may be the effect or the level left
HCT-116 [18] = assay: Induction of apoptosis in human HCT116 cells assessed as late apoptotic cells at 0.5 uM after 48 hrs by Annexin V-FITC/propidium iodide staining-based FACS analysis (reference value: 5.74%); assay type: functional
Liver = assay: Intrinsic clearance in human liver microsomes assessed as per mg protein up to 60 mins by LC-MS/MS analysis; assay type: ADME, microsome; settings: 1 h; in short: as §5
A549 = assay: Antiproliferative activity against human A549 cells after 72 hrs by sulforhodamine B assay; assay type: functional, cell-based; settings: A549, 72 h; in short: as §3
[19] = AUC in Sprague-Dawley rat at 3.0 mg/kg, po; assay type: ADME, organism-based; settings: in vivo; in short: as §2
HCT-116 [20] = assay: Induction of apoptosis in human HCT116 cells assessed as early apoptotic cells at 0.5 uM after 48 hrs by Annexin V-FITC/propidium iodide staining-based FACS analysis (reference value: 2.35%); assay type: functional
KB = assay: Antiproliferative activity against human KB cells after 72 hrs by sulforhodamine B assay; assay type: functional, cell-based; in short: as §3
[21] = MRT (infinity) in Sprague-Dawley rat at 3.0 mg/kg, po; assay type: ADME, organism-based; settings: in vivo; in short: as §6
HCT-116 [22] = assay: Induction of apoptosis in human HCT116 cells assessed as late apoptotic cells at 2 uM after 48 hrs by Annexin V-FITC/propidium iodide staining-based FACS analysis (reference value: 5.74%); assay type: functional
[23] = Antiproliferative activity against human KB/VCR cells after 72 hrs by sulforhodamine B assay; assay type: functional, cell-based; in short: as §3
[24] = Half life in Sprague-Dawley rat at 3.0 mg/kg, po; assay type: ADME, organism-based; settings: in vivo; in short: as §2
HCT-116 [25] = assay: Induction of apoptosis in human HCT116 cells pretreated with Z-VAD-FMK pan-caspase inhibitor for 1 hr assessed as late apoptotic cells at 1 uM after 48 hrs by Annexin V-FITC/propidium iodide staining-based FACS analysis (reference value: 3.15%); assay type: functional; set-up: scale not given: the % may be the effect or the level left
[26] = Oral bioavailability in Sprague-Dawley rat at 3.0 mg/kg; assay type: ADME, organism-based; settings: in vivo; in short: as §6
[27] = Volume of distribution at steady state in Sprague-Dawley rat at 1.0 mg/kg, iv; assay type: ADME, organism-based; settings: in vivo, read-out: Vdss; in short: as §4
DU-145 = assay: Antiproliferative activity against human DU145 cells after 72 hrs by sulforhodamine B assay; assay type: functional, cell-based; settings: DU-145, 72 h; in short: as §3

Structure (SMILES): CCN(CC)CCCn1c2c(c3ccccc3c1=O)C(=O)C(=O)c1cc(C)oc1-2
- Activity (Mus musculus [1]): Non-Toxic
- Cmax [2]: 33.7 ng/mL
- IC50 (HCT-116 [3]): 0.14 µM
- Activity (HCT-116 [4]): 1.53%
- solubility at 24 h [5]: 15.7 mg/mL (≈ 40.1 mM)
- half-life [6]: 1.51 h
- IC50 [7]: 1.31 µM
- IC50 (NCI-H460): 0.17 µM
- Activity (HCT-116 [8]): 4.09%
- Activity (HCT-116 [9]): 11.88%
- MRT inf [10]: 0.835 h
- half-life at 0.1 µM [11]: 1.49 h
- AUC [12]: 114 ng·h/mL
- half-life at 0.1 µM [13]: 0.909 h
- Activity (Mus musculus [14]): Non-Toxic
- Tmax [15]: 0.25 h
- Activity (HCT-116 [16]): 9.09%
- IC50 (BEL-7404 tumor cell line): 0.36 µM
- Activity (HCT-116 [17]): 2.99%
- Activity (HCT-116 [18]): 4.19%
- intrinsic clearance (Liver): 23.5 mL/min/g
- IC50 (A549): 0.19 µM
- AUC [19]: 81.4 ng·h/mL
- Activity (HCT-116 [20]): 2.39%
- IC50 (KB): 0.12 µM
- MRT inf [21]: 3.72 h
- Activity (HCT-116 [22]): 32.63%
- IC50 [23]: 0.33 µM
- half-life [24]: 2.58 h
- Activity (HCT-116 [25]): 6.47%
- bioavailability [26]: 21%
- Vd [27]: 7.98 L/kg
- IC50 (DU-145): 0.22 µM
